This passage reports IC50 results from ChEMBL document CHEMBL3784943, “Structure based medicinal chemistry-driven strategy to design substituted dihydropyrimidines as potential antileishmanial agents” (Eur J Med Chem, 2016).

Usually IC50 stands for the concentration needed to halve the response being measured.

One experiment relates to Leishmania major. The experiment is described as follows: Antileishmanial activity against Leishmania major promastigotes after 72 hrs by Neubauer chamber counting. The experiment is classed as functional, organism-based.
A further experiment concerns Leishmania donovani. The experiment is described as follows: Antileishmanial activity against Leishmania donovani promastigotes after 72 hrs by Neubauer chamber counting. The experiment is classed as functional, organism-based. The gist of the method: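 Clinical isolate promastigotes grown at 24 °C in medium 199 with 10% fetal bovine serum, HEPES, sodium bicarbonate, penicillin and streptomycin. Cultures harvested after 6–7 days, washed three times in PBS, resuspended at 2 × 10^6 cells/mL and exposed to serial compound dilutions for 72 h at 24 °C with shaking. Amphotericin B positive control, DMSO negative control. Run in triplicate; IC50 from live-cell counts.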

[1] abbreviates: Leishmania donovani, 72 h, read-out: IC50.

Values after ≈ are worked out from the molar mass of the structure shown. A value given as a limit tells only on which side of the number the result lay.

The compound `COCC1=C(C(=O)OC)C(c2cccc([N+](=O)[O-])c2)NC(=O)N1` (configuration not stated) registered an IC50 in the experiment on Leishmania major of 0.95 µg/mL (≈ 2.96 µM).

In the experiment on Leishmania major, `CC(=O)C1=C(C)NC(=S)NC1c1ccccc1` (configuration not stated) yielded an IC50 of 0.78 µg/mL (≈ 3.17 µM).

For the compound `CC(=O)C1=C(CNc2ccc(C(=O)/C=C/c3ccc(N(C)C)cc3)cc2)N(C)C(=O)NC1c1ccccc1` (configuration not stated), the IC50 was 0.71 µg/mL (≈ 1.4 µM) with Leishmania major and “Not Active” in the experiment on Leishmania donovani.

With `CC(=O)C1=C(CNc2ccc(C(=O)/C=C/c3ccccc3)cc2)N(C)C(=O)NC1c1ccccc1` (configuration not stated), the IC50 is 0.54 µg/mL (≈ 1.16 µM) in the experiment on Leishmania major and above 100 µg/mL in the experiment on Leishmania donovani (setting [1]).

On to `CC1=C(C(=O)Nc2ccc(C(=O)/C=C/c3cccc([N+](=O)[O-])c3)cc2)C(c2ccc(C)cc2)NC(=S)N1` (configuration not stated), for which the IC50 in the experiment on Leishmania major was 0.65 µg/mL (≈ 1.27 µM); in the experiment with Leishmania donovani, “Not Active”.

Compound `COc1cc(C2NC(=O)NC(C)=C2C(C)=O)ccc1O` (configuration not stated) registered an IC50 with Leishmania major of 0.71 µg/mL (≈ 2.57 µM).

In the case of `CC1=C(C(=O)Nc2ccc(C(=O)/C=C/c3ccc(O)cc3)cc2)C(c2cccc(O)c2)NC(=S)N1` (configuration not stated), the IC50 turned out to be 0.51 µg/mL (≈ 1.05 µM) with Leishmania major and 5.58 µg/mL (≈ 11.5 µM) with Leishmania donovani (setting [1]).

As for `CC1=C(C(=O)Nc2ccc(C(=O)/C=C/c3ccc(O)cc3)cc2)C(c2ccc(C)cc2)NC(=S)N1` (configuration not stated), the IC50 in the experiment on Leishmania major was 0.53 µg/mL (≈ 1.1 µM); in the experiment with Leishmania donovani, “Not Active”.

`CC(=O)C1=C(CNc2ccc(C(=O)/C=C/c3ccc(Cl)cc3)cc2)N(C)C(=O)NC1c1ccccc1` (configuration not stated): the IC50 with Leishmania major turned out to be 0.53 µg/mL (≈ 1.06 µM); in the experiment with Leishmania donovani (setting [1]) it was 4.4 µg/mL (≈ 8.8 µM).

As for `CCOC(=O)C1=C(C)NC(=O)NC1c1ccccc1` (configuration not stated), inhibition in the experiment with Leishmania major was half-maximal at 0.99 µg/mL (≈ 3.8 µM) (IC50).

`COc1ccc(C2NC(=O)NC(C)=C2C(C)=O)cc1` (configuration not stated) showed an IC50 in the experiment on Leishmania major of 0.69 µg/mL (≈ 2.65 µM).

As for `CC(=O)C1=C(CNc2ccc(C(=O)/C=C/c3ccc(O)cc3)cc2)N(C)C(=O)NC1c1ccccc1` (configuration not stated), the IC50 came out at 0.51 µg/mL (≈ 1.06 µM) in the experiment with Leishmania major and 7.5 µg/mL (≈ 15.6 µM) with Leishmania donovani (setting [1]).

In the case of `CCOC(=O)C1=C(C)NC(=S)NC1c1ccc(C)cc1` (configuration not stated), in the experiment on Leishmania major, the half-inhibitory concentration (IC50) is 0.63 µg/mL (≈ 2.17 µM).

As to `CC1=C(C(=O)/C=C/c2ccc(O)cc2)C(c2ccccc2)NC(=O)N1C` (configuration not stated), the IC50 with Leishmania major is 0.59 µg/mL (≈ 1.69 µM); with Leishmania donovani, “Not Active”.

Consider `CC(=O)C1=C(CNc2ccc(C3=NNC(c4ccc(O)cc4)C3)cc2)N(C)C(=O)NC1c1ccccc1` (configuration not stated), for which the IC50 in the experiment with Leishmania major came out at 0.47 µg/mL (≈ 0.948 µM); with Leishmania donovani (setting [1]) it was 1.5 µg/mL (≈ 3.03 µM).

Regarding `CC1=C(C(=O)/C=C/c2cccc([N+](=O)[O-])c2)C(c2ccccc2)NC(=O)N1C` (configuration not stated), the IC50 in the experiment on Leishmania major is 0.73 µg/mL (≈ 1.93 µM); with Leishmania donovani it was “Not Active”.

Consider `CC1=C(C(=O)/C=C/c2ccc(Cl)cc2)C(c2ccccc2)NC(=O)N1C` (configuration not stated), for which the IC50 was 0.63 µg/mL (≈ 1.72 µM) in the experiment on Leishmania major and “Not Active” with Leishmania donovani.

Turning to `CC(=O)C1=C(C)NC(=O)NC1c1ccccc1` (configuration not stated), half-maximal inhibition in the experiment on Leishmania major (IC50) was put at 0.61 µg/mL (≈ 2.65 µM).

Take `CC(=O)C1=C(C)N(C)C(=O)NC1c1ccccc1` (configuration not stated): the midpoint of inhibition in the experiment on Leishmania major, the IC50, lay at 0.63 µg/mL (≈ 2.58 µM).

As to `CCOC(=O)C1=C(C)NC(=S)NC1c1cccc(O)c1` (configuration not stated) [MONASTROL], the midpoint of inhibition in the experiment on Leishmania major, the IC50, lay at 0.65 µg/mL (≈ 2.22 µM).

`CC(=O)C1=C(CNc2ccc(C(=O)/C=C/c3cccc([N+](=O)[O-])c3)cc2)N(C)C(=O)NC1c1ccccc1` (configuration not stated): the IC50 with Leishmania major was 0.67 µg/mL (≈ 1.31 µM); in the experiment with Leishmania donovani (setting [1]), above 100 µg/mL.

In the case of `CC(=O)C1=C(C)NC(=O)NC1c1cccc([N+](=O)[O-])c1` (configuration not stated), the IC50 in the experiment on Leishmania major was found to be 0.67 µg/mL (≈ 2.43 µM).

On to `CC(=O)C1=C(C)NC(=O)NC1c1cccc(C)c1` (configuration not stated), for which, in the experiment with Leishmania major, it took 0.89 µg/mL (≈ 3.64 µM) to reach half-maximal inhibition (IC50).

`CC1=C(C(=O)Nc2ccc(C(=O)/C=C/c3cccc([N+](=O)[O-])c3)cc2)C(c2cccc(O)c2)NC(=S)N1` (configuration not stated): the IC50 in the experiment with Leishmania major is 0.58 µg/mL (≈ 1.13 µM); with Leishmania donovani it was “Not Active”.
